Several values for one entry are separate records, joined by “and”; a condition that tells them apart may be missing. Identical values can stand only once.

For series [1], the target named is T1, hERG channel (Homo sapiens, UniProt Q12809). The following applies: for Maximum inhibition of hERG currents: 1.9 μM, mean ± SEM, n = 3; for Rel. Pot., patch clamp: relative potency compared to AZA1.
Series [2] deals with T1, hERG channel. The following applies: for hERG binding of [3H]dofetilide relative to vehicle controls (reduced to): 10 μM; for Rel. Pot., channel binding: relative potency compared to AZA1.
Series [3] addresses T1, hERG channel. The note with it: for Thallium flux via hERG relative to vehicle controls (reduced to): 30 μM, mean ± SEM, n = 3; for Rel. Pot., thallium flux: relative potency compared to AZA1. For orientation: hERG is a cardiac potassium channel; its block is linked to QT prolongation.
For series [4], the system named is Jurkat T lymphocyte cells. The note with it: fold more potent than AZA1; cited from earlier work.
Another series has as its target WT hERG1 channels (Homo sapiens, UniProt Q12809). The series can be described thus: Two-electrode voltage clamp of WT hERG1 channels in Xenopus oocytes. The series is classed as cell-based.
For another series, the target named is F656T hERG1 channels (Homo sapiens, UniProt Q12809, F656T). The series can be described thus: Two-electrode voltage clamp of F656T hERG1 channels in Xenopus oocytes. Format: cell-based. The note with it: 10 μM. In general terms: In two-electrode clamp one electrode senses voltage and the other passes current.
A further series addresses Y652A hERG1 channels (Homo sapiens, UniProt Q12809, Y652A). Put plainly: Two-electrode voltage clamp of Y652A hERG1 channels in Xenopus oocytes. The series is classed as cell-based. The following applies: 10 μM.
For the next series, the target named is T2, hEAG1 channels (Homo sapiens, UniProt O95259).
T2 sequence (O95259 1-962 isoform O95259-2): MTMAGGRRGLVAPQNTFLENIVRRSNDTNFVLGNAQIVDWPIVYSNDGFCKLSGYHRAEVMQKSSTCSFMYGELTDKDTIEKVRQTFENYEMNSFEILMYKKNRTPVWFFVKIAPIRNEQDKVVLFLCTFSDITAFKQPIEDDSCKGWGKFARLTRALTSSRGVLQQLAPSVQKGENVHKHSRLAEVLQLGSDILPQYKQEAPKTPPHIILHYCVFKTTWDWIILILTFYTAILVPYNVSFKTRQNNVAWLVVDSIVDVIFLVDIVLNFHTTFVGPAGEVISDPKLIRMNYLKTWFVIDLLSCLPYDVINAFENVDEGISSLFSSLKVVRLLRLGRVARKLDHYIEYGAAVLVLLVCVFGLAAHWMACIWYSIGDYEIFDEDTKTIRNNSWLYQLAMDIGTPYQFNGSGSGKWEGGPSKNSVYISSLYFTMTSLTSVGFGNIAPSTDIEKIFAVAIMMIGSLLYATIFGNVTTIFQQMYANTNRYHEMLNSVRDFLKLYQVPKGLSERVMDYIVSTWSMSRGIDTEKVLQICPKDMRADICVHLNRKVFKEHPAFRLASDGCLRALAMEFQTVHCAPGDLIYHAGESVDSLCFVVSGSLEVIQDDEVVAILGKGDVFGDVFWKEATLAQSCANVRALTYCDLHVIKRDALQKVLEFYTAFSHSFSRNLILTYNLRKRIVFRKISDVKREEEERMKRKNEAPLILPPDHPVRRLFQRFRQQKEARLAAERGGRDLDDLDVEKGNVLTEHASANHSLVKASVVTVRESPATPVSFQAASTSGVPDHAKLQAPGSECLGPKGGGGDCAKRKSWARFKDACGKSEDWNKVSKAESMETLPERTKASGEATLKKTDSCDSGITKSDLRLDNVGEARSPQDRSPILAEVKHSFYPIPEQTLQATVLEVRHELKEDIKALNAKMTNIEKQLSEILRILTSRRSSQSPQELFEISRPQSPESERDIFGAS
Put plainly: Two-electrode voltage clamp of hEAG1 channels in Xenopus oocytes. Format: cell-based. The following applies: 10 μM, n = 4. The method in brief: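 Stage IV–V Xenopus oocytes were injected with ~0.2 ng WT or mutant hEAG1 cRNA, held 2–3 days at 18 °C in Barth's saline, and recorded by two-electrode clamp at 22–24 °C. Holding was −80 mV, with 2-s steps from −70 to +40 mV. G = end-of-pulse current/(Vt − Erev), divided by a Boltzmann-extrapolated control Imax, then Boltzmann-fitted for V0.5 and k.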

[5] abbreviates: 10 μM, during 37.8 s pulse to 0 mV.

As to 22-demethyl-azaspiracid [AZA3], at hERG channel [1], the “Maximum inhibition of hERG currents” value is 79.7 ± 1.6% and the “Rel. Pot., patch clamp” value amounted to 1.0. Moreover, the “hERG binding of [3H]dofetilide relative to vehicle controls (reduced to)” value at hERG channel [2] is recorded as 29.3 ± 1.6%. Further, at hERG channel [3], the “Thallium flux via hERG relative to vehicle controls (reduced to)” value was determined as 16.6 ± 0.50% and the “Rel. Pot., thallium flux” value was 0.7. In addition, the “Cytotoxic potency relative to AZA1” value in series [4] is 4.5 fold.

For the compound `C=C(C[C@@]12C[C@@H](C)C[C@@H](O1)[C@H]1O[C@]3(C[C@H]1O2)NC[C@H](C)C[C@@H]3C)[C@H]1O[C@@](O)([C@@H](O)[C@@H]2C[C@H]3O[C@@]4(CC[C@]5(CC(C)=C[C@@H](/C=C/CCC(=O)O)O5)O4)[C@H](C)C[C@H]3O2)[C@H](C)C[C@@H]1C` [AZA2, 8-methyl-azaspiracid], on hERG channel [1], the “Maximum inhibition of hERG currents” value stood at 87.3 ± 0.95% and the “Rel. Pot., patch clamp” value is recorded as 1.3. At hERG channel [2], the “hERG binding of [3H]dofetilide relative to vehicle controls (reduced to)” value came to 22.3 ± 1.0% and the “Rel. Pot., channel binding” value was found to be 0.8. Besides, on hERG channel [3], the “Thallium flux via hERG relative to vehicle controls (reduced to)” value stood at 9.6 ± 0.79% and the “Rel. Pot., thallium flux” value was determined as 0.8. Further, the “Cytotoxic potency relative to AZA1” value in series [4] was 8.3 fold.

As for `C=C(C[C@@]12C[C@@H](C)C[C@H](O1)[C@H]1O[C@]3(C[C@H]1O2)NC[C@H](C)C[C@@H]3C)[C@H]1O[C@@](O)([C@@H](O)[C@@H]2C[C@H]3O[C@@]4(CC[C@]5(CC=C[C@@H](/C=C/CCC(=O)O)O5)O4)[C@H](C)C[C@H]3O2)[C@H](C)C[C@@H]1C` [AZA1, azaspiracid], the “Slope factor k of G-Vt relationship” value on WT hERG1 channels (10 μM, control 8.1 ± 0.3, n = 6) came to 9.6 ± 0.3. Further, the “V0.5 of G-Vt relationship” value at WT hERG1 channels (10 μM, control -22.0 ± 0.5 mV, n = 6) is -20.7 ± 0.5 mV. At WT hERG1 channels (setting [5]), the “Amplitude of fast component of onset of block” value is 0.325, the “Amplitude of slow component of onset of block” value was determined as 0.433, the “τfast of onset of current block” value stood at 2.96 s and the “τslow of onset of current block” value came to 12.66 s. The “Peak outward hERG1 current, % of control” value at WT hERG1 channels (10 μM, measured at -10 mV, oocytes, n = 6) was 19.0 ± 2.4 % of control. In addition, the “Time constant of onset of hERG1 channel block (τonset)” value on WT hERG1 channels (10 μM, repetitive 1-s pulses to 0 mV, oocytes) is given as 1.5 min. In addition, the “Unblocked current, % of control” value on WT hERG1 channels (10 μM, single long pulse to 0 mV after 4 min pulse-free incubation, 10 µM) is 19% and 19.2%. Moreover, the “Inhibition of peak Itail” value at WT hERG1 channels (10 μM, tail currents at -70 mV, n = 6) was found to be 75 ± 2%. For the same compound, the “Tail current deactivation time constant, fast component” value on WT hERG1 channels (at -70 mV in the presence of AZA1 (control 249 ± 8 ms), n = 6) was determined as 205 ± 17 ms. In addition, at WT hERG1 channels (at -70 mV in the presence of AZA1 (control 1003 ± 57 ms), n = 6), the “Tail current deactivation time constant, slow component” value came to 745 ± 44 ms. In addition, on WT hERG1 channels (in the presence of AZA1 (control 0.80 ± 0.02)), the “Relative amplitude of the slow component of deactivation” value stood at 0.72 ± 0.02. Besides, the “Slope factor k of G-Vt relationship” value on F656T hERG1 channels (control 7.8 ± 0.1, n = 5) is 7.3 ± 0.1. Besides, the “V0.5 of G-Vt relationship” value at F656T hERG1 channels (control -31.0 ± 0.2 mV, n = 5) is reported as -32.6 ± 0.3 mV. Besides, the “Reduction of peak Itail” value on F656T hERG1 channels (test potentials greater than -20 mV, n = 5) came to 7 ± 1%. The “Sensitivity of channel currents to toxin” value on F656T hERG1 channels (test potentials negative to -20 mV) was “insensitive”. Moreover, the “Shift of V0.5 for activation” value at Y652A hERG1 channels was -5 mV. Further, the “Slope factor k of G-Vt relationship” value on Y652A hERG1 channels (control 6.4 ± 0.3, n = 5) is given as 7.3 ± 0.4. Further, on Y652A hERG1 channels (control -20.7 ± 0.6 mV, n = 5), the “V0.5 of G-Vt relationship” value was -26.0 ± 0.8 mV. In addition, the “Block of peak Itail” value at Y652A hERG1 channels (n = 5) is listed as 76 ± 3%. In addition, the “V0.5 of G-Vt relationship” value at hEAG1 channels (control 4.6 ± 0.7 mV) was determined as 6.4 ± 0.9 mV. Also, the “Slope factor k of G-Vt relationship” value on hEAG1 channels (control 16.3 ± 0.6) was 15.7 ± 0.7. For the same compound, on hEAG1 channels (test potential +40 mV), the “Block of hEAG1 current” value is listed as 15 ± 0.8%. Further, at hERG channel [1], the “Maximum inhibition of hERG currents” value was found to be 79.5 ± 1.8% and the “Rel. Pot., patch clamp” value stood at 1.0. Besides, on hERG channel [2], the “hERG binding of [3H]dofetilide relative to vehicle controls (reduced to)” value was determined as 19.7 ± 1.4% and the “Rel. Pot., channel binding” value amounted to 1.0. On hERG channel [3], the “Thallium flux via hERG relative to vehicle controls (reduced to)” value was 10.7 ± 0.56% and the “Rel. Pot., thallium flux” value was 1.0.

Values taken from PMC3444677 (Chemical research in toxicology, 2012).
